One data set deals with RS4-11. The experiment in a line: Antiproliferative activity against human RS4:11 cells assessed as growth inhibition at 20 uM after 48 hrs by CCK-8 assay relative to control. The data set is classed as functional. Particulars: for inhibition of growth at 20 µM: RS4-11, 48 h, read-out: GI. Put shortly:
(§1)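 Single-dose screen at 20 μM in RS4;11 (human ALL), HL-60 (human promyelocytic leukemia) and HEK293T (normal-cell model). Cells exposed 48 h, viability read by CCK-8, growth inhibition ratio expressed relative to control.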
(In general: Formazan colour is commonly taken as a measure of viable cells.)

The next data set concerns HL-60. Kind of data set: Antiproliferative activity against human HL60 cells assessed as growth inhibition at 20 uM after 48 hrs by CCK-8 assay relative to control. The data set is classed as functional. Particulars: for inhibition of growth at 20 µM: HL-60, 48 h, read-out: GI. Put shortly: as §1
A short description of data set [1]: Cytotoxicity against HEK293T cells assessed as growth inhibition at 20 uM after 48 hrs by CCK8 assay relative to control. The data set is classed as cell-based, HEK-293T. The conditions noted are these: human, HEK293T cells; read-out: GI. The method in brief:
as §1

The source made the active and inactive calls. The rule behind the calls is not given here.

On to `N#C/C(=C\c1ccccc1OS(=O)(=O)c1ccc(F)cc1)C(=O)Nc1nnc(Cc2ccccc2)s1`, for which the inhibition of growth at 20 µM was 69% with RS4-11 and 22% in the data set with HL-60. Moreover, the inhibition at 48 h, 20 µM in data set [1] was determined as 6%.
`N#C/C(=C\c1ccccc1OS(=O)(=O)c1ccc([N+](=O)[O-])cc1)C(=O)Nc1nnc(-c2cccs2)s1`: the inhibition of growth at 20 µM in the data set on RS4-11 amounted to 40%; in the data set with HL-60, 23%. Also, the inhibition at 48 h, 20 µM in data set [1] was 33%.
Regarding `COc1ccc(Cc2nnc(NC(=O)/C(C#N)=C/c3ccccc3OS(=O)(=O)c3ccc(F)cc3)s2)cc1`, the inhibition of growth at 20 µM with RS4-11 was 80%; in the data set on HL-60, 25%. Moreover, the inhibition at 48 h, 20 µM in data set [1] is 6%.
For the compound `N#C/C(=C\c1ccccc1OS(=O)(=O)c1ccc(OC(F)(F)F)cc1)C(=O)Nc1nnc(-c2cccs2)s1`, the results for the inhibition of growth at 20 µM in the data set with RS4-11 and in the data set with HL-60 were 39% and 48%, respectively. The inhibition at 48 h, 20 µM in data set [1] worked out at 42%.
As for `Cc1ccc(S(=O)(=O)Oc2ccccc2/C=C(\C#N)C(=O)Nc2nnc(Cc3cccc4ccccc34)s2)cc1`, the inhibition of growth at 20 µM in the data set on RS4-11 came out at 73%; with HL-60 it was 19%. In addition, in data set [1], the inhibition at 48 h, 20 µM was 23%.
Regarding `COc1ccc(Cc2nnc(NC(=O)/C(C#N)=C/c3ccccc3OS(=O)(=O)c3ccccc3[N+](=O)[O-])s2)cc1`, the inhibition of growth at 20 µM in the data set on RS4-11 turned out to be 68%; with HL-60, 25%. The inhibition at 48 h, 20 µM in data set [1] was 18%.
For `N#C/C(=C\c1cccc(NS(=O)(=O)c2ccc(F)cc2)c1)C(=O)Nc1nnc(-c2cccs2)s1`, the inhibition of growth at 20 µM in the data set with RS4-11 is 22%. In the data set with HL-60, the “growth inhibition (GI)” value was “inactive”. For the same compound, in data set [1], the inhibition at 48 h, 20 µM turned out to be 29%.
Regarding `Cc1ccc(S(=O)(=O)Oc2ccccc2/C=C(\C#N)C(=O)Nc2nnc(Cc3ccc(F)cc3)s2)cc1`, the inhibition of growth at 20 µM in the data set with RS4-11 turned out to be 72%. Further, the “growth inhibition (GI)” value with HL-60 is “inactive”. Moreover, the inhibition at 48 h, 20 µM in data set [1] was determined as 16%.
As to `Cc1ccc(Cc2nnc(NC(=O)/C(C#N)=C/c3ccccc3OS(=O)(=O)c3ccccc3[N+](=O)[O-])s2)cc1`, the “growth inhibition (GI)” value in the data set with RS4-11 is “inactive”. For the same compound, the inhibition of growth at 20 µM in the data set with HL-60 came out at 33%. In addition, the inhibition at 48 h, 20 µM in data set [1] was determined as 6%.
As for `N#C/C(=C\c1ccccc1OS(=O)(=O)c1ccccc1[N+](=O)[O-])C(=O)Nc1nnc(Cc2ccc(Cl)cc2)s1`, the inhibition of growth at 20 µM in the data set with RS4-11 came out at 65%; in the data set on HL-60, 19%. Besides, the inhibition at 48 h, 20 µM in data set [1] amounted to 20%.
Turning to `CS(=O)(=O)Oc1ccc(/C=C(\C#N)C(=O)Nc2nnc(-c3cccs3)s2)cc1`, the inhibition of growth at 20 µM in the data set with RS4-11 came out at 13%. Moreover, the “growth inhibition (GI)” value in the data set with HL-60 was “inactive”. In data set [1], the inhibition at 48 h, 20 µM is 19%.
Regarding `COc1ccc(Cc2nnc(NC(=O)/C(C#N)=C/c3ccccc3OS(=O)(=O)c3ccc(C)cc3)s2)cc1`, the inhibition of growth at 20 µM in the data set on RS4-11 came to 70%; in the data set on HL-60, 25%. Besides, in data set [1], the inhibition at 48 h, 20 µM stood at 21%.
For the compound `Cc1ccc(Cc2nnc(NC(=O)/C(C#N)=C/c3ccccc3OS(=O)(=O)c3ccc(F)cc3)s2)cc1`, the inhibition of growth at 20 µM with RS4-11 was determined as 73%; in the data set with HL-60, 11%. For the same compound, the inhibition at 48 h, 20 µM in data set [1] was 11%.
Regarding `Cc1ccc(S(=O)(=O)Oc2ccccc2/C=C(\C#N)C(=O)Nc2nnc(Cc3ccccc3)s2)cc1`, the figures for the inhibition of growth at 20 µM with RS4-11 and in the data set on HL-60 were 69% and 16%, respectively. Moreover, in data set [1], the inhibition at 48 h, 20 µM came out at 15%.
For the compound `Cc1ccc(S(=O)(=O)Oc2cccc(/C=C(\C#N)C(=O)Nc3nnc(-c4ccccc4)s3)c2)cc1`, the inhibition of growth at 20 µM with RS4-11 stood at 35%; with HL-60, 63%. Further, the inhibition at 48 h, 20 µM in data set [1] was 52%.
As to `N#C/C(=C\c1ccccc1OS(=O)(=O)c1ccccc1[N+](=O)[O-])C(=O)Nc1nnc(Cc2ccccc2)s1`, the inhibition of growth at 20 µM in the data set with RS4-11 turned out to be 71%; with HL-60, 12%. In addition, the inhibition at 48 h, 20 µM in data set [1] turned out to be 10%.

Source of the values: ChEMBL document CHEMBL4627348, “Synthesis of (1,3,4-thiadiazol-2-yl)-acrylamide derivatives as potential antitumor agents against acute leukemia cells” (Bioorg Med Chem Lett, 2020).
